Active and inactive are the calls of the source. Unless noted, the rule behind the calls is not given here.
Assays:
[1] = target: T1, tRNA (guanine-N(1)-)-methyltransferase (Pseudomonas aeruginosa (strain ATCC 15692 / DSM 22644 / CIP 104116 / JCM14847 / LMG 12228 / 1C / PRS 101 / PAO1)) (UniProt Q9HXQ1); assay: Binding affinity to Pseudomonas aeruginosa tRNA (guanine(37)-N1)-methyltransferase (Leu5 to Asp25 residues) expressed in Escherichia coli BL21 (DE3) Rosetta T1R cells assessed as thermal stabilization of protein by measuring change in melting temperature at 0.1 mM by SYPRO orange based thermal shift assay
T1 sequence (whole entry): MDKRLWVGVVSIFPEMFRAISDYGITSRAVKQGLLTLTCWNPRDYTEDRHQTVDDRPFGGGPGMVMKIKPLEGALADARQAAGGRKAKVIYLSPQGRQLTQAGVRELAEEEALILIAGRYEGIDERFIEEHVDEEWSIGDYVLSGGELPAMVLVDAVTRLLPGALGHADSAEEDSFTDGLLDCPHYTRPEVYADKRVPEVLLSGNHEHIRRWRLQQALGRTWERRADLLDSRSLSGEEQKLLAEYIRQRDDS
Method in brief: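 Thermal shift: 4 μM TrmD with 5× SYPRO Orange and ligand in 50 mM Tris-HCl pH 8, 150 mM NaCl, 1 mM MgCl2, 1 mM DTT, 0.05% Tween-20. Buffer-only control. Heated from 25 to 95 °C in a real-time PCR instrument, and Tm taken as the unfolding midpoint. Ligand levels: SAH 2 mM, inhibitors 0.1 mM.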

[2] = target: T1, tRNA (guanine-N(1)-)-methyltransferase (Pseudomonas aeruginosa (strain ATCC 15692 / DSM 22644 / CIP 104116 / JCM14847 / LMG 12228 / 1C / PRS 101 / PAO1)); assay: (§1) Inhibition of Pseudomonas aeruginosa tRNA (guanine(37)-N1)-methyltransferase (Leu5 to Asp25 residues) expressed in Escherichia coli BL21 (DE3) Rosetta T1R cells assessed as reduction in S-adenosyl-L-homocysteine production up to 50 uM preincubated for 15 mins followed by 1.5 uM of tRNALeu(CAG) substrate and SAM addition and measured after 45 mins by MTase-Glo assay
Method in brief: (§2)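 MTase-Glo luminescence assay. 8 nM TrmD preincubated 15 min at ambient temperature with serially diluted inhibitor (0–500 μM) in 50 mM Tris-HCl pH 8.0, 80 mM NaCl, 1 mM MgCl2, 0.5 mM DTT, 0.01% Triton X-100. Reaction with 2 μM SAM and tRNALeu(CAG), 45 min at 37 °C. Detection 30 min in the dark, SAH read against a standard curve. IC50 by nonlinear regression. Two independent experiments in duplicate.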

[3] = system: Erythrocyte; assay: Hemolytic activity in human RBC at 100 uM measured after 1 hr; format: ADME, cell-based
Method in brief: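 Fresh human RBCs were PBS-washed and resuspended to OD600 24, then mixed 1:1 by volume with compound serially diluted in PBS. Incubated 1 h at 37 °C without shaking and centrifuged at 1000g for 15 min. Triton X-100 served as positive control. Run in triplicate.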

[4] = system: Acinetobacter baumannii; assay: Antibacterial activity against Acinetobacter baumannii ATCC 17961 incubated for 24 hrs by serial broth microdilution method; format: functional
Method in brief: (§3)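 Log-phase cultures from four colonies grown overnight at 37 °C, inoculated at ~5×10^5 cells/mL in cation-adjusted Mueller–Hinton broth with serially diluted compound. Grown 24 h at 37 °C, then OD600 read. MIC50/MIC90 are the concentrations giving 50%/90% growth inhibition relative to drug-free controls. Two independent experiments in duplicate.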

[5] = system: Klebsiella pneumoniae; assay: Antibacterial activity against Klebsiella pneumoniae ATCC 13883 incubated for 24 hrs by serial broth microdilution method; format: functional, organism-based; method in brief: as §3
[6] = target: T2, tRNA (guanine-N(1)-)-methyltransferase (Pseudomonas aeruginosa (strain ATCC 15692 / DSM 22644 / CIP 104116 / JCM14847 / LMG 12228 / 1C / PRS 101 / PAO1), UniProt Q9HXQ1); assay: as §1, with “production” for “production up to 50 uM”; method in brief: as §2
T2 sequence (Q9HXQ1 whole entry): T1 sequence (whole entry)

[7] = system: Escherichia coli; assay: Antibacterial activity against Escherichia coli BW25113 incubated for 24 hrs by serial broth microdilution method; format: functional, organism-based; method in brief: as §3
[8] = system: Enterococcus faecalis; assay: Antibacterial activity against Enterococcus faecalis ATCC 51299 at 100 uM incubated for 24 hrs; format: functional, organism-based
Method in brief: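 Single-concentration screen in brain heart infusion broth. Log-phase cells at ~5×10^5 cells/mL were grown with 100 μM compound for 24 h at 37 °C. Growth was read as OD600 and expressed as a percentage of untreated wells. DMSO and blank controls were included.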

[9] = system: Staphylococcus aureus; assay: Antibacterial activity against methicillin-resistant Staphylococcus aureus ATCC 43300 incubated for 24 hrs by serial broth microdilution method; format: functional
Method in brief: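 Growth read by OD600. MRSA in cation-adjusted Mueller–Hinton broth, M. smegmatis in complete 7H9. MIC50 and MIC90 are 50% and 90% growth inhibition versus drug-free controls. Two independent experiments, each in duplicate.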

[10] = system: Streptococcus pneumoniae; assay: Antibacterial activity against Streptococcus pneumoniae ATCC 49619 incubated for 24 hrs by serial broth microdilution method; format: functional
Method in brief: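 Cultured in MH medium plus 3% defibrinated sheep blood at 37 °C, 5% CO2. Log-phase inoculum ~5×10^5 cells/mL was exposed to serial compound dilutions for 24 h. MIC50/MIC90 are relative to drug-free controls. Two independent experiments in duplicate.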

[11] = system: Mycobacterium tuberculosis; assay: Antibacterial activity against Mycobacterium tuberculosis ATCC 27294 at 100 uM incubated for 7 days; format: functional, organism-based
[12] = system: Salmonella enteritidis; assay: Antibacterial activity against Salmonella enteritidis ATCC 13076 incubated for 24 hrs by serial broth microdilution method; format: functional; details: Salmonella enterica subsp. enterica serovar Enteritidis; method in brief: as §3
[13] = system: Enterococcus faecalis; assay: Antibacterial activity against Enterococcus faecalis ATCC 51299 incubated for 24 hrs by serial broth microdilution method; format: functional, organism-based
Method in brief: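 Broth microdilution in brain heart infusion broth, ~5×10^5 cells/mL log-phase inoculum, serial compound dilutions, 24 h at 37 °C, OD600 read-out. MIC50/MIC90 are the concentrations giving 50%/90% growth inhibition relative to drug-free controls. Two independent experiments in duplicate.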

[14] = system: Streptococcus pneumoniae; assay: Antibacterial activity against Streptococcus pneumoniae ATCC 49619 at 100 uM incubated for 24 hrs; format: functional, organism-based
Method in brief: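 Single 100 μM screen in MH medium with 3% defibrinated sheep blood at 37 °C under 5% CO2, ~5×10^5 cells/mL, 24 h.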

[15] = system: Staphylococcus aureus; assay: Antibacterial activity against methicillin-resistant Staphylococcus aureus ATCC 43300 at 100 uM incubated for 24 hrs; format: functional, organism-based
Method in brief: (§4)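 Single-concentration growth screen: 100 μM test compound with log-phase bacteria at about 5×10^5 cells/mL. Incubation 24 h at 37 °C. Growth read by OD600 and given as percent of untreated control. MRSA was grown in cation-adjusted Mueller–Hinton broth. M. smegmatis was grown in complete Middlebrook 7H9. Ampicillin and kanamycin served as positive controls.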

[16] = system: Pseudomonas aeruginosa; assay: Antibacterial activity against Pseudomonas aeruginosa PA14 incubated for 24 hrs by serial broth microdilution method; format: functional, organism-based; method in brief: as §3
[17] = system: Mycolicibacterium smegmatis; assay: Antibacterial activity against Mycolicibacterium smegmatis MC2 155 at 100 uM incubated for 24 hrs; format: functional, organism-based; method in brief: as §4

Question: `CCCCCCCCNCc1ccc(CNC(=O)c2csc3ncnc(OCCC)c23)cc1` was tested. Which ΔTm [1] did it give?
Answer: 1 to 2 °C

Question: What about the inhibition [2] of the same molecule?
Answer: inactive

Question: For `COc1ncnc2scc(C(=O)NCc3ccc(CN4CCOCC4)cc3)c12`, which Activity [3] is on record?
Answer: Non-Toxic

Question: And the ΔTm [1]?
Answer: 1 to 2 °C

Question: And the inhibition [2]?
Answer: inactive

Question: `CCCOc1ncnc2scc(C(=O)NCc3ccc(CN4CCOCC4)cc3)c12` was tested. Which Activity [3] did it give?
Answer: Non-Toxic

Question: What about the ΔTm [1] of the same molecule?
Answer: 1 to 2 °C

Question: And the inhibition [2]?
Answer: inactive

Question: What does the source list for `CCCCCCOc1ncnc2scc(C(=O)NCc3ccc(CNCc4ccccc4)cc3)c12`?
Answer: ΔTm [1]: 1 to 2 °C; inhibition [2]: inactive

Question: With `Cl.NCCCCCCCNCc1ccc(CNC(=O)c2csc3nc[nH]c(=O)c23)cc1` as the molecule, how does the Activity [4] read?
Answer: inactive

Question: What about the Activity [5] of the same molecule?
Answer: inactive

Question: And the IC50 [6]?
Answer: 140 nM

Question: And the Activity [3]?
Answer: Non-Toxic

Question: What about the Activity [7] of the same molecule?
Answer: inactive

Question: What about the Activity [8] of the same molecule?
Answer: inactive

Question: And the Activity [9]?
Answer: inactive

Question: And the Activity [10]?
Answer: inactive

Question: What about the Activity [11] of the same molecule?
Answer: inactive

Question: What about the Activity [12] of the same molecule?
Answer: inactive

Question: And the Activity [13]?
Answer: inactive

Question: What about the Activity [14] of the same molecule?
Answer: inactive

Question: And the Activity [15]?
Answer: inactive

Question: And the Activity [16]?
Answer: inactive

Question: And the Activity [17]?
Answer: inactive
